Test results reported in ChEMBL document CHEMBL3112454, “Discovery and SAR study of hydroxyacetophenone derivatives as potent, non-steroidal farnesoid X receptor (FXR) antagonists” (Bioorg Med Chem, 2014).

The compounds below were run against T1, Bile acid receptor (Homo sapiens) (UniProt Q96RI1) (assay: Ratio of guggulsterone IC50 to compound IC50 for GST-tagged FXRalpha LBD (unknown origin) assessed as inhibition of CDCA-induced bio-SRC-1 recruitment after 30 mins by fluorescence based HTRF assay).
T1 sequence (whole entry): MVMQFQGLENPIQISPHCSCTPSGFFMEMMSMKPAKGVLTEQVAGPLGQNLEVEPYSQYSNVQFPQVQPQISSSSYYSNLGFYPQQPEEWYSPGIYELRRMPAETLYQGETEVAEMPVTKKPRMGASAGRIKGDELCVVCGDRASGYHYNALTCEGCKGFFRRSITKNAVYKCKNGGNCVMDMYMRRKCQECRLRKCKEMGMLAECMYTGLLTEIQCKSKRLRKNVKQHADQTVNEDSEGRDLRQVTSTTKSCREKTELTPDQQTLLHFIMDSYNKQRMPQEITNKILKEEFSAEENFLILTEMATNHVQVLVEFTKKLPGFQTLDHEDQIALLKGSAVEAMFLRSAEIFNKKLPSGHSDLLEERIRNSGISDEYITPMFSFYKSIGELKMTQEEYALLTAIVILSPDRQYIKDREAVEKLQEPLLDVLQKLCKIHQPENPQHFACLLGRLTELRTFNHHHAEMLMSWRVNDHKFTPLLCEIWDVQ

In the case of `CCc1cc(C(C)=O)c(OCc2ccccc2)cc1OCCCCCC(C)(C)c1nnn[nH]1`, the Ratio IC50 is reported as 100.

The compounds below were run against T2, Bile acid receptor (Homo sapiens, UniProt Q96RI1) (assay: Antagonist activity at GST-tagged FXRalpha LBD (unknown origin) assessed as inhibition of CDCA-induced bio-SRC-1 recruitment after 30 mins by fluorescence based HTRF assay).
T2 sequence (Q96RI1 whole entry): T1 sequence (whole entry)
How it was run: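 HTRF coactivator-recruitment assay: 10 nM GST-FXRα LBD with 100 nM biotinylated SRC-1 peptide, with CDCA as agonist present. Compounds were tested at a single concentration or a concentration series, incubated 30 min at room temperature, then fluorescence read. Values are mean SD of triplicate measurements.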

Compared with `CCc1cc(C(=O)c2ccccc2)c(O)cc1OCCCCCC(C)(C)c1nnn[nH]1`, `CCc1cc(C(C)=O)c(OCc2ccccc2)cc1OCCCCCC(C)(C)c1nnn[nH]1` is 2.8-fold lower in IC50: 3.1 µM for the first, 1.1 µM for the second. The second is the more potent here.

Going from `CCCCc1cc(C(C)=O)c(OCc2ccccc2)cc1OCCCCCC(C)(C)c1nnn[nH]1` to `CCc1cc(CC)c(OCc2ccccc2)cc1OCCCCCC(C)(C)c1nnn[nH]1`, the IC50 falls from 7.8 µM to 3.5 µM (2.2-fold).

`CCc1cc(C(C)=O)c(OC2CCCC2)cc1OCCCCCC(C)(C)c1nnn[nH]1` and `CCc1cc(C(C)=O)c(OCC2CCCCC2)cc1OCCCCCC(C)(C)c1nnn[nH]1` are within 1.5-fold of each other in IC50: 3.3 µM for the first, 2.9 µM for the second.

Going from `CCCCc1cc(C(C)=O)c(O)cc1OCCCCCC(C)(C)c1nnn[nH]1` to `CCCc1cc(C(C)=O)c(O)cc1OCCCCCC(C)(C)c1nnn[nH]1`, the IC50 rises from 1.5 µM to 25.2 µM (17-fold).

Going from `CCCCc1cc(CC)c(O)cc1OCCCCCC(C)(C)c1nnn[nH]1` to `CCCCC(=O)c1cc(CC)c(OCCCCCC(C)(C)c2nnn[nH]2)cc1O`, the IC50 falls from 8.7 µM to 5.4 µM (1.6-fold). The second is the more potent here.

Going from `CCc1cc(C(C)=O)c(O)cc1OCCCCCC(C)(C)C(=O)O` to `CCc1cc(C(C)=O)c(O)cc1OCCCCCC(C)(C)c1nn[nH]n1` [LY-255283], the IC50 falls from over 100 µM to 35.2 µM. The second is the more potent here.

`CC(=O)c1cc(CC(C)C)c(OCCCCCC(C)(C)c2nnn[nH]2)cc1O` and `CCc1cc(C(=O)C(C)C)c(O)cc1OCCCCCC(C)(C)c1nnn[nH]1` are within 1.5-fold of each other in IC50: 5.8 µM for the first, 8.6 µM for the second.

`CCC(=O)c1cc(CC)c(OCCCCCC(C)(C)c2nnn[nH]2)cc1O` and `CCCCCCC(=O)c1cc(CC)c(OCCCCCC(C)(C)c2nnn[nH]2)cc1O` are within 1.5-fold of each other in IC50: 8.5 µM for the first, 8.4 µM for the second.

Compared with `CCc1cc(C(C)=O)c(OC)cc1OCCCCCC(C)(C)c1nnn[nH]1`, `CCc1cc(C(C)=O)c(OC(C)c2ccccc2)cc1OCCCCCC(C)(C)c1nnn[nH]1` (configuration not stated) is 3.2-fold lower in IC50: 5.5 µM for the first, 1.7 µM for the second. The second is the more potent here.

Going from `CCCCCCc1cc(C(C)=O)c(O)cc1OCCCCCC(C)(C)c1nnn[nH]1` to `CCc1cc(C(C)=O)c(OCc2cccc(C)c2)cc1OCCCCCC(C)(C)c1nnn[nH]1`, the IC50 falls from 3.2 µM to 1.2 µM (2.7-fold).

`CCc1cc(CC)c(OCCCCCC(C)(C)c2nn[nH]n2)cc1O` gave an IC50 of 3.1 µM.
